This is an account of results in the EternaBench riboswitch data.

The subject of this data set is MS2 coat protein. The data set can be described thus: apparent Kd, MS2 coat protein; higher = weaker binding; RNA-MaP array; FMN 200 µM where present. The method, boiled down: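 In 100 mM Tris-HCl pH 7.5, 80 mM KCl, 4 mM MgCl2, BSA, DTT, yeast tRNA and Tween-20, SNAP-549-labelled MS2 coat protein was titrated from 0.7 or 1.5 nM, doubling to 3 µM, over designs transcribed by stalled E. coli RNA polymerase on Illumina sequencing-chip clusters. This was done first without ligand, then with ligand held constant. After green signal was normalised to red-channel RNA signal and control-cluster median Fmax, the apparent Kd was taken as the median of filtered per-cluster binding-curve fits.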

The mark [1] stands for this setting: designed as: ON switch for flavin mononucleotide, no ligand.
Setting [2] is: ligand present: flavin mononucleotide, designed as: ON switch for flavin mononucleotide.
[3] abbreviates: designed as: OFF switch for flavin mononucleotide, no ligand.
[4] abbreviates: ligand present: flavin mononucleotide, designed as: OFF switch for flavin mononucleotide.

For orientation: apparent Kd means the concentration giving half-maximal binding under the conditions of the assay. For “AGUGUCAUCGAGAAGGCCUCAUUAACAUGAGGAUCACCCAUGUAAUAUGGGAGGAUAUCGAUGAUACAGCUACGUUUCGUAGCA”, the “apparent Kd” value under setting [1] stood at 216 nM and the “apparent Kd” value under setting [2] was found to be 55.2 nM.

“CCUCUACAUGAGGAUCACCCAUGUGAGGAUAUCUCGGAGCAGCCUAUUAAGGCGCUCCAGAGAAGGCACGUGUA”: the “apparent Kd” value came out at 19.3 nM under setting [3] and 28.3 nM under setting [4].

Consider “GGAGCCGGUACUGAGGAUAUUCAUAUUAAAACAUGAGGAUCACCCAUGUAGGCCAGAAGGCCUUGGGAGAAGGCGGACCAGCUCG”, for which the “apparent Kd” value amounted to 463 nM under setting [1] and 32.8 nM under setting [2].

As for “GAGCUAUGAGGAUAUGCAUAUAUGCGGUUUCGUGUGGUACUACAUGAGGAUCACCCAUGUAGAAGGCGUGGCUG”, the “apparent Kd” value worked out at 17.2 nM under setting [3] and 17 nM under setting [4].

For the sequence “GUAAAUCAUGUAGGAUAUGCAUGGCGAAGCUACGCAGAAGGACAUGAGGAUCACCCAUGUUCUAGCGUCUGAGUUCAGAUGCAA”, the “apparent Kd” value under setting [3] was 19.3 nM and the “apparent Kd” value under setting [4] worked out at 45.9 nM.

In the case of “GGUGUGAGGCAGGAUAUGCUAUAUGUUAGUAAUGCAGAAGGGUCUACAUGAGGAUCACCCAUGUGUGCGGUUGA”, the “apparent Kd” value by setting is: under setting [3], 90.5 nM; under setting [4], 394 nM.

“AAUAUAAAGAGCUGGAACCUAAUAACAUGAGGAUCACCCAUGUAGGAUAUCAGCACGAUAAGUGCUGAGAAGGACAUCCAGCUC”: the “apparent Kd” value by setting is: under setting [3], 14.7 nM; under setting [4], 14.8 nM.

On to “GGCGAACGGGCUUACAUGAGGAUCACCCAUGUAGACUCAUGGUAGGAUAUGCUGAACAAAGUUCAGCAGAAGGGCCGGUGAGCU”, for which the “apparent Kd” value was found to be 86.6 nM under setting [1] and 46.3 nM under setting [2].

Regarding “CUGAGCUGAGGAUAUACAUGAGGAUCACCCAUGUGAAGUAGCUUGCGUACAGGCAGAUGUAGAAGGCAGUUCGG”, the “apparent Kd” value was 39.1 nM under setting [3] and 179 nM under setting [4].

On to “CGCAAUAUACAGAAGGAGUUAUUGAGAGGUUUACUAGGAUAUGUUCACAUGAGGAUCACCCAUGUCAUAUGGUUUUUUAUUGCG”, for which the “apparent Kd” value by setting is: under setting [3], 13.6 nM; under setting [4], 11.4 nM.

As to “UGUUUUCAUGUAGGAUAUGCUUGUCGUAGAUACGCAGAAGGACAUGAGGAUCACCCAUGUUAAUGCGACAGAUUUUAGUUUCUU”, the “apparent Kd” value is, setting by setting: under setting [3], 19.6 nM; under setting [4], 62 nM.

“AGCAGAACGUCAGGAUAUGUGGGUACUUUAGUCACAUGAGGAUCACCCAUGUAGGACUGCGAUCAACAGAAGGGACAAUUAGCA”: the “apparent Kd” value worked out at 279 nM under setting [1] and 16.2 nM under setting [2].

With “AAUGUGUGUCGAGGAUAUAUAACAUGACAACAAACACAUACAUGAGGAUCACCCAUGUCCCAUGUAUAGAAGGCGAUGUGUGUG”, the “apparent Kd” value is, setting by setting: under setting [1], 219 nM; under setting [2], 434 nM.

On to “CCGUCAAUCGAGAAGGGCCUAUGUGCUACAUCGGCAGGAUAUCGACAUGAGGAUCACCCAUGUUGGCGAUCCUUUUUGGCGGAC”, for which the “apparent Kd” value by setting is: under setting [3], 156 nM; under setting [4], 24.1 nM.

As for “UUCGUGCAGCUUUGCUGUACGCGUACAUGAGGAUCACCCAUGUAGGAUAUGGUAGGCUUUGCUUACUAGAAGGAUAUAGUGAUC”, the “apparent Kd” value was found to be 153 nM under setting [3] and 221 nM under setting [4].

Take “CCGUAGAGAGGAUAUACAUGAGGAUCACCCAUGUGACAUCGAACGAUGUCGCCUAGUCGUAGAAGGUUCAAACG”: the “apparent Kd” value by setting is: under setting [3], 25.4 nM; under setting [4], 24.8 nM.

Consider “GACUCUAAGUUUGUCACUUAGAGAGAGGAUAUGGAAAACUUGACAUGAGGAUCACCCAUGUAUAAUCAGAAGGCUCGAGUACGA”, for which the “apparent Kd” value by setting is: under setting [1], 9.95 nM; under setting [2], 8.98 nM.

In the case of “AGGAUACACCAGAAGGACAUGAGGAUCACCCAUGUAGGAUAUGGGUACGCCGACAUUAGUCUGCUCUCGGUAGACUUUCCUGAU”, the “apparent Kd” value by setting is: under setting [1], 75.1 nM; under setting [2], 10.4 nM.

For “UUAUUAUGUGUAGGAUAUGCAUAUUAUUAUUAUGCAGAAGGACAUGAGGAUCACCCAUGUAUAUUAUUAUUAUAUAUUAUAUGU”, the “apparent Kd” value by setting is: under setting [3], 21.1 nM; under setting [4], 44.2 nM.

With “AAGUCUGGAUGAGGAUAUCAGCUGUAACUGGCGUCGACAUGAGGAUCACCCAUGUUGCUAUAGGGUGAGAAGGCAUUUGGGCAA”, the “apparent Kd” value is, setting by setting: under setting [1], 43.1 nM; under setting [2], 28.8 nM.
